Data set [1] can be described thus: melting temperature; fluorescence melt of hairpins on a sequencing array, two-state fit, raised by 9.35 °C to match UV melts. As to conditions: sodium 0.088 M. A digest of the protocol: (§1)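 To match UV melts, fitted temperatures were raised by 9.35 °C. These fits were bootstrapped two-state models that gave melting temperature and folding enthalpy, combined by inverse variance over four replicates. The input was normalised Cy3 fluorescence of library hairpins with annealed Cy3 and quencher oligos on a sequenced MiSeq flow cell, imaged in 50 mM Na-HEPES pH 8.0, 25 mM NaCl in 2.5 °C steps up to 60 °C.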

A short description of data set [2]: folding enthalpy; higher = less favourable; fluorescence melt of hairpins on a sequencing array, two-state fit. The conditions noted are these: sodium 0.088 M. In outline:
as §1

Consider 54 sequences from the array DNA melting data of Ke et al. (doi:10.1101/2024.01.08.574731).

GTCGCAGGAAACCACGAC ((((..(....)..)))): the Tm in data set [1] was found to be 35.4 °C. Moreover, the folding enthalpy in data set [2] is -28 kcal/mol.
As for GTCGCAGGAAACCGCAAC ((.((.(....).)).)), the Tm in data set [1] turned out to be 25.8 °C. In addition, the folding enthalpy in data set [2] was -12.8 kcal/mol.
Consider GTCGCATCGAAAGATGAC (((..(((....)))))), for which, in data set [1], the Tm is 28.9 °C. The folding enthalpy in data set [2] was -13.4 kcal/mol.
For GTCGCCGCGAAAGCGGAC (((..(((....)))))), in that order: 32.8 °C and -6.08 kcal/mol.
For GTCGCGCGAAAGCGAGAC (((.(((....))).))), in that order: 68.2 °C and -25.4 kcal/mol.
For GTCGCGGGAAACCGCAAC ((.((((....)))).)), the Tm in data set [1] stood at 44.1 °C. In addition, the folding enthalpy in data set [2] was -13.3 kcal/mol.
For the sequence GTCGCGGGAAACCGTGAC (((.(((....))).))), in data set [1], the Tm was determined as 59.8 °C. Besides, the folding enthalpy in data set [2] is -35.2 kcal/mol.
GTCGCGGGAAACTGCGAC (((((.(....).))))): the Tm in data set [1] came to 65.3 °C. In addition, the folding enthalpy in data set [2] was -41.2 kcal/mol.
For GTCGCGGGAAACTGCGGC (.(((.(....).))).), in that order: 54.7 °C and -27.1 kcal/mol.
For the sequence GTCGCTCCGAAAGGAGAC (((..(((....)))))), the Tm in data set [1] was found to be 34.9 °C. The folding enthalpy in data set [2] is -10.5 kcal/mol.
On to GTCGCTCGAAAGAGGAC (((.(((....)))))), for which the Tm in data set [1] came to 45.4 °C. In addition, the folding enthalpy in data set [2] was -18.1 kcal/mol.
With GTCGCTCGAAAGAGTGAC (((.(((....))).))), in data set [1], the Tm is 62.6 °C. In addition, the folding enthalpy in data set [2] was -43.3 kcal/mol.
Regarding GTCGCTGCGAAAGCAGAC (((..(((....)))))), in data set [1], the Tm amounted to 38.5 °C. The folding enthalpy in data set [2] was -10 kcal/mol.
On to GTCGCTGGAAACAGTGGC (.(.(((....))).).), for which, in data set [1], the Tm came to 45.4 °C. Besides, in data set [2], the folding enthalpy is -27.8 kcal/mol.
For GTCGGACGAAAGTCGGAC (((.(((....))).))), in that order: 58.5 °C and -32.3 kcal/mol.
Turning to GTCGGACGAAAGTCTGAC (((.(((....))).))), the Tm in data set [1] was 61.5 °C. Besides, in data set [2], the folding enthalpy was -40.9 kcal/mol.
On to GTCGGAGGAAACCCCGAC (((((.(....).))))), for which the Tm in data set [1] amounted to 53.8 °C. In data set [2], the folding enthalpy was -33.3 kcal/mol.
GTCGGCACGAAAGTGGAC (((..(((....)))))): the Tm in data set [1] worked out at 34.7 °C. In addition, the folding enthalpy in data set [2] is -12.3 kcal/mol.
On the same counts, the results for GTCGGCGAAAGCCACGAC ((((((....)))..))) are 56 °C and -14.4 kcal/mol.
For GTCGGCGAAAGCCCCGAC ((((((....)))..))), in that order: 41.8 °C and -15.6 kcal/mol.
In the case of GTCGGCGAAAGCCGGAC ((((((....))).))), in data set [1], the Tm came out at 61.1 °C. Moreover, the folding enthalpy in data set [2] is -12.4 kcal/mol.
For GTCGGCGAAAGCCGTGAC ((((((....)))..))), in that order: 41.1 °C and -8.14 kcal/mol.
Consider GTCGGTCCGAAAGGAGAC (((..(((....)))))), for which the Tm in data set [1] is 36 °C. Further, the folding enthalpy in data set [2] was -15 kcal/mol.
In the case of GTCGGTGGAAACACCAAC ((.((((....)))).)), the Tm in data set [1] stood at 39.4 °C. Further, the folding enthalpy in data set [2] is -18.1 kcal/mol.
Turning to GTCGGTGGAAACACTGGC (.(.(((....))).).), in data set [1], the Tm came out at 42.8 °C. In addition, the folding enthalpy in data set [2] was -27.8 kcal/mol.
On to GTCGGTGGAAACGCCGAC (((((.(....).))))), for which the Tm in data set [1] came to 63.2 °C. In data set [2], the folding enthalpy was -50 kcal/mol.
As for GTCGTACCGAAAGGTGAC (((..(((....)))))), in data set [1], the Tm came to 42.8 °C. The folding enthalpy in data set [2] was -18.6 kcal/mol.
As to GTCGTACGAAAGTAGAC (((.(((....)))))), the Tm in data set [1] came to 52 °C. The folding enthalpy in data set [2] is -32.4 kcal/mol.
Take GTCGTAGCGAAAGCTGAC (((..(((....)))))): in data set [1], the Tm is 46.3 °C. Besides, the folding enthalpy in data set [2] was -19.6 kcal/mol.
On to GTCGTAGGAAACTACAAC ((.((((....)))).)), for which the Tm in data set [1] was determined as 30 °C. The folding enthalpy in data set [2] is -21 kcal/mol.
On the same counts, the results for GTCGTCGAAAGACATGAC ((((((....)))..))) are 38.5 °C and -17.4 kcal/mol.
As to GTCGTCGAAAGACCCGAC ((((((....)))..))), the Tm in data set [1] is 31.3 °C. Besides, the folding enthalpy in data set [2] was -14.5 kcal/mol.
As for GTCGTCGAAAGACGCGAC ((((((....)))..))), in data set [1], the Tm was 55.7 °C. In data set [2], the folding enthalpy is -12.5 kcal/mol.
With GTCGTCGAAAGACGGAC ((((((....))).))), the Tm in data set [1] was 56.2 °C. In addition, in data set [2], the folding enthalpy was -13.6 kcal/mol.
GTCGTCGGAAACGATGAC (((.(((....))).))): the Tm in data set [1] is 55.5 °C. In data set [2], the folding enthalpy was -44.4 kcal/mol.
Consider GTCGTCGGAAACGGTGAC (((..((....))..))), for which the Tm in data set [1] was determined as 42.4 °C. Further, the folding enthalpy in data set [2] was -24 kcal/mol.
As for GTCGTGGGAAACTACGGC (.(((.(....).))).), the Tm in data set [1] was 44.7 °C. For the same sequence, the folding enthalpy in data set [2] is -25.6 kcal/mol.
On the same counts, the results for GTCGTGTCGAAAGACGAC (((..(((....)))))) are 48.9 °C and -19.9 kcal/mol.
As for GTCGTTGGAAACAATGGC (.(.(((....))).).), in data set [1], the Tm came to 35 °C. The folding enthalpy in data set [2] was -24.8 kcal/mol.
On to GTCTAAGGAAACTCAGAC ((((.((....)).)))), for which the Tm in data set [1] was 26.6 °C. Also, the folding enthalpy in data set [2] was -11.5 kcal/mol.
GTCTACGAAAGTACTGAC ((((((....)))..))): the Tm in data set [1] was 28.9 °C. Further, the folding enthalpy in data set [2] was -10.8 kcal/mol.
As for GTCTACGAAAGTAGAC ((((((....)))))), the Tm in data set [1] was determined as 66.8 °C. In data set [2], the folding enthalpy was -36.8 kcal/mol.
For GTCTAGTCGAAAGACGAC (((..(((....)))))), in that order: 39.4 °C and -14.3 kcal/mol.
Turning to GTCTATCGAAAGATCGAC (((.(((....))).))), the Tm in data set [1] is 41.4 °C. Besides, the folding enthalpy in data set [2] was -40.4 kcal/mol.
As for GTCTATCGAAAGATGAC (((.(((....)))))), the Tm in data set [1] turned out to be 42 °C. Further, the folding enthalpy in data set [2] was -27.1 kcal/mol.
GTCTATGGAAACACAGAC ((((.((....)).)))): the Tm in data set [1] was found to be 31.6 °C. The folding enthalpy in data set [2] is -21 kcal/mol.
As for GTCTCAACGAAAGTTGAC (((..(((....)))))), the Tm in data set [1] amounted to 30.5 °C. In addition, the folding enthalpy in data set [2] was -10.7 kcal/mol.
For the sequence GTCTCAGAAATGAGAC ((((((....)))))), in data set [1], the Tm was 53.8 °C. The folding enthalpy in data set [2] is -41.8 kcal/mol.
In the case of GTCTCAGGAAACCGAGAC (((((.(....).))))), the Tm in data set [1] turned out to be 45.7 °C. Also, the folding enthalpy in data set [2] was -30.8 kcal/mol.
Turning to GTCTCCCGAAAGGGGGAC (((.(((....))).))), the Tm in data set [1] stood at 65.9 °C. Also, the folding enthalpy in data set [2] is -32.4 kcal/mol.
With GTCTCCGAAAGGAGTGAC ((((((....)))..))), the Tm in data set [1] amounted to 36 °C. Further, the folding enthalpy in data set [2] is -11.2 kcal/mol.
On to GTCTCCGAAAGGATTGAC ((((((....)))..))), for which the Tm in data set [1] was found to be 35.5 °C. The folding enthalpy in data set [2] was -20 kcal/mol.
On the same counts, the results for GTCTCGGCGAAAGCCGAC (((..(((....)))))) are 35.6 °C and -4.96 kcal/mol.
GTCTCGGGAAACCAAGAC ((((.((....)).)))): in data set [1], the Tm was 37.2 °C. Moreover, in data set [2], the folding enthalpy is -26.5 kcal/mol.
